ChEMBL document CHEMBL5705905, “Pharmacological targeting of kinases MST1 and MST2 augments tissue repair and regeneration” (Sci Transl Med, 2016)
Calls of active or inactive are those of the source. The calls are words filed in the database; no cut-off is given here.

Key:
[1] = target: Serine/threonine-protein kinase MARK2 (Homo sapiens) (UniProt Q7KZI7); assay: Inhibition of MARK2 (unknown origin) assessed as remaining activity at 1 uM by Kinome scan method relative to control
[2] = target: Serine/threonine-protein kinase Nek1 (Homo sapiens) (UniProt Q96PY6); assay: Inhibition of NEK1 (unknown origin) assessed as remaining activity at 1 uM by Kinome scan method relative to control
[3] = target: Interleukin-1 receptor-associated kinase 4 (Homo sapiens) (UniProt Q9NWZ3); assay: Inhibition of IRAK4 (unknown origin) assessed as remaining activity at 1 uM by Kinome scan method relative to control
[4] = system: Phosphatidylinositol 4,5-bisphosphate 3-kinase catalytic subunit alpha isoform (Homo sapiens), P42336 [H1047Y]; assay: Inhibition of PIK3CA H1047Y mutant (unknown origin) assessed as remaining activity at 1 uM by Kinome scan method relative to control
[5] = target: NUAK family SNF1-like kinase 2 (Homo sapiens) (UniProt Q9H093); assay: Inhibition of SNARK (unknown origin) assessed as remaining activity at 1 uM by Kinome scan method relative to control
[6] = target: Serine/threonine-protein kinase NLK (Homo sapiens) (UniProt Q9UBE8); assay: Inhibition of NLK (unknown origin) assessed as remaining activity at 1 uM by Kinome scan method relative to control
Mus musculus = assay: Protection against APAP induced liver injury in mouse assessed as continual expansion of centrilobular necrotic lesions at 1 mg/kg, ip administered at 2.5 hrs by H&E staining; format: functional, organism-based
[7] = target: Tyrosine-protein kinase ABL1 (Homo sapiens, UniProt P00519, M351T); assay: Binding affinity to phosphorylated ABL1 M351T mutant (unknown origin) assessed as dissociation constant
[8] = target: Glycogen synthase kinase-3 alpha (Homo sapiens) (UniProt P49840); assay: Inhibition of GSK3alpha (unknown origin) assessed as remaining activity at 1 uM by Kinome scan method relative to control
[9] = target: Macrophage colony-stimulating factor 1 receptor (Homo sapiens) (UniProt P07333); assay: Inhibition of CSF1R (unknown origin) assessed as remaining activity at 1 uM by Kinome scan method relative to control
Procedure, shortened: (§1)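 Active-site-dependent competition-binding profiling (KINOMEscan) at 1 μM against a 468-kinase panel; compound supplied from a 10 mM DMSO stock. Read-out is ctrl% = (test signal − positive control signal)/(negative control signal − positive control signal) × 100. DMSO is the negative control (100%) and a control compound the positive control (0%). Lower ctrl% means tighter binding.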

[10] = target: Receptor-interacting serine/threonine-protein kinase 1 (Homo sapiens) (UniProt Q13546); assay: Inhibition of RIPK1 (unknown origin) assessed as remaining activity at 1 uM by Kinome scan method relative to control
[11] = target: Serine/threonine-protein kinase 24 (Homo sapiens, UniProt Q9Y6E0); assay: Inhibition of MST3 (unknown origin) assessed as remaining activity at 1 uM by Kinome scan method relative to control
Primary hepatocyte = assay: Inhibition of MST1/2 (unknown origin) in mouse Primary hepatocyte cells assessed as H2O2 stimulated MOB1 phosphorylation level at 1 to 3 uM by immunoblot analysis; format: cell-based; details: dose 1-3 µM
[12] = target: 3-phosphoinositide-dependent protein kinase 1 (Homo sapiens) (UniProt O15530); assay: Inhibition of PDPK1 (unknown origin) assessed as remaining activity at 1 uM by Kinome scan method relative to control
[13] = target: Serine/threonine-protein kinase MRCK gamma (Homo sapiens) (UniProt Q6DT37); assay: Inhibition of DMPK2 (unknown origin) assessed as remaining activity at 1 uM by Kinome scan method relative to control
[14] = target: Non-receptor tyrosine-protein kinase TYK2 (Homo sapiens, UniProt P29597); assay: Inhibition of TYK2 JH1domain-catalytic (unknown origin) in presence of ATP by enzymatic assay
[15] = target: Receptor-interacting serine/threonine-protein kinase 4 (Homo sapiens) (UniProt P57078); assay: Inhibition of RIPK4 (unknown origin) assessed as remaining activity at 1 uM by Kinome scan method relative to control
[16] = target: Serine/threonine-protein kinase DCLK1 (Homo sapiens) (UniProt O15075); assay: Inhibition of DCAMKL1 (unknown origin) assessed as remaining activity at 1 uM by Kinome scan method relative to control
Procedure, shortened: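 Active-site-dependent competition-binding assay (KINOMEscan) across a 468-kinase panel, with the inhibitor tested at 1 μM from a 10 mM DMSO stock. Read-out is ctrl% = (test signal − positive control)/(negative control − positive control) × 100. DMSO is the negative control (100%) and a control compound the positive control (0%). Lower ctrl% means tighter binding.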

[17] = target: Mitogen-activated protein kinase kinase kinase 19 (Homo sapiens) (UniProt Q56UN5); assay: Inhibition of YSK4 (unknown origin) assessed as remaining activity at 1 uM by Kinome scan method relative to control
[18] = system: Receptor-type tyrosine-protein kinase FLT3 (Homo sapiens), P36888 [D835H]; assay: Inhibition of FLT3 D835H mutant (unknown origin) assessed as remaining activity at 1 uM by Kinome scan method relative to control
[19] = target: Eukaryotic translation initiation factor 2-alpha kinase 1 (Homo sapiens) (UniProt Q9BQI3); assay: Inhibition of EIF2AK1 (unknown origin) assessed as remaining activity at 1 uM by Kinome scan method relative to control
[20] = target: Ephrin type-A receptor 1 (Homo sapiens) (UniProt P21709); assay: Inhibition of EPHA1 (unknown origin) assessed as remaining activity at 1 uM by Kinome scan method relative to control
[21] = target: Activin receptor type-2A (Homo sapiens) (UniProt P27037); assay: Inhibition of ACVR2A (unknown origin) assessed as remaining activity at 1 uM by Kinome scan method relative to control
Procedure, shortened: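 Active-site-dependent competition-binding (KINOMEscan) panel of 468 kinases, test compound at 1 μM (from a 10 mM DMSO stock). Read-out is ctrl% = (test signal − positive control signal)/(negative control signal − positive control signal) × 100. DMSO is the negative control (100%) and a control compound is the positive control (0%). Lower ctrl% means tighter binding.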

[22] = target: Serine/threonine-protein kinase ULK2 (Homo sapiens, UniProt Q8IYT8); assay: Inhibition of ULK2 (unknown origin) in presence of ATP by enzymatic assay
[23] = target: Dual specificity mitogen-activated protein kinase kinase 7 (Homo sapiens) (UniProt O14733); assay: Inhibition of MKK7 (unknown origin) assessed as remaining activity at 1 uM by Kinome scan method relative to control
[24] = target: Cyclin-dependent kinase 13 (Homo sapiens) (UniProt Q14004); assay: Inhibition of CDC2L5 (unknown origin) assessed as remaining activity at 1 uM by Kinome scan method relative to control; procedure, shortened: as §1
[25] = target: Serine/threonine-protein kinase ULK1 (Homo sapiens) (UniProt O75385); assay: Inhibition of ULK1 (unknown origin) assessed as remaining activity at 1 uM by Kinome scan method relative to control

Ephrin type-A receptor 1 (Homo sapiens), sequence (P21709 whole entry): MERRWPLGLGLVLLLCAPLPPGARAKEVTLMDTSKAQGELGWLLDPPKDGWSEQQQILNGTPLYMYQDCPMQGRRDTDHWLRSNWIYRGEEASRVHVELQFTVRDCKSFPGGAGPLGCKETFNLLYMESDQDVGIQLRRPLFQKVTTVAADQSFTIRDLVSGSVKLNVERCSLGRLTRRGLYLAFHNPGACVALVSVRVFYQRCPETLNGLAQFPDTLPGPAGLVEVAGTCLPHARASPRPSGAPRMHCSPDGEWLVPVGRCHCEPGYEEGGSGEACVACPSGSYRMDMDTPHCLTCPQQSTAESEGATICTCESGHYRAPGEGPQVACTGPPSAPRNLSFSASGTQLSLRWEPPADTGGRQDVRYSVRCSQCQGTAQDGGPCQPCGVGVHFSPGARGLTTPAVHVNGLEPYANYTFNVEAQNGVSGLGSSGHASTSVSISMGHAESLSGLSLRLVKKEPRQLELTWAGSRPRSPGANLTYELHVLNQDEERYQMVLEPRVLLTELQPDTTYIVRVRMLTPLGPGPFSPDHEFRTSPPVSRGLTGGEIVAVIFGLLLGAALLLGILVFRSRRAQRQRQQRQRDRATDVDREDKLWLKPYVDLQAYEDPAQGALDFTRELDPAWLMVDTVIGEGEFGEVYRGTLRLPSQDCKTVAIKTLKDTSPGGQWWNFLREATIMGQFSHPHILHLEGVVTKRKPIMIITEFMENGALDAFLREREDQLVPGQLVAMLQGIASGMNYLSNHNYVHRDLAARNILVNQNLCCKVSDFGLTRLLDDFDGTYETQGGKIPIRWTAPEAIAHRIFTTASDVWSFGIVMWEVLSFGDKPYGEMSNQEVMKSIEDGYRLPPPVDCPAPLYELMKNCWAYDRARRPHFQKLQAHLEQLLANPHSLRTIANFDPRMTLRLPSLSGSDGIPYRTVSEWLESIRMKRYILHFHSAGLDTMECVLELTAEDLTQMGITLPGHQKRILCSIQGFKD
3-phosphoinositide-dependent protein kinase 1 (Homo sapiens), sequence (O15530 whole entry): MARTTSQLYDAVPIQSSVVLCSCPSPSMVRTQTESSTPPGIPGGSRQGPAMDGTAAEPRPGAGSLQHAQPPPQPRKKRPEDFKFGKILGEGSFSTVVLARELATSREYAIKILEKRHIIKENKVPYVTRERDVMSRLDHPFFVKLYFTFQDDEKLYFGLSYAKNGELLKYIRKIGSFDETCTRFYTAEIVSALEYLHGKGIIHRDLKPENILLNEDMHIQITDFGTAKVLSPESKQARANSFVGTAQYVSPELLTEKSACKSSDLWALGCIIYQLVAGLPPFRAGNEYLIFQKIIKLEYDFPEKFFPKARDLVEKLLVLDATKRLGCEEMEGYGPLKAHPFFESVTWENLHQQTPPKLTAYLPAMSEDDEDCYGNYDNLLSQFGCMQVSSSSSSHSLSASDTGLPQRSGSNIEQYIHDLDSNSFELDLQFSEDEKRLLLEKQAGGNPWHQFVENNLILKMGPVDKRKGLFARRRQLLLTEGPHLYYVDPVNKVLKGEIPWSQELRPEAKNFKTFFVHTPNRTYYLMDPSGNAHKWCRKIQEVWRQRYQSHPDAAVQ
Eukaryotic translation initiation factor 2-alpha kinase 1 (Homo sapiens), sequence (Q9BQI3 whole entry): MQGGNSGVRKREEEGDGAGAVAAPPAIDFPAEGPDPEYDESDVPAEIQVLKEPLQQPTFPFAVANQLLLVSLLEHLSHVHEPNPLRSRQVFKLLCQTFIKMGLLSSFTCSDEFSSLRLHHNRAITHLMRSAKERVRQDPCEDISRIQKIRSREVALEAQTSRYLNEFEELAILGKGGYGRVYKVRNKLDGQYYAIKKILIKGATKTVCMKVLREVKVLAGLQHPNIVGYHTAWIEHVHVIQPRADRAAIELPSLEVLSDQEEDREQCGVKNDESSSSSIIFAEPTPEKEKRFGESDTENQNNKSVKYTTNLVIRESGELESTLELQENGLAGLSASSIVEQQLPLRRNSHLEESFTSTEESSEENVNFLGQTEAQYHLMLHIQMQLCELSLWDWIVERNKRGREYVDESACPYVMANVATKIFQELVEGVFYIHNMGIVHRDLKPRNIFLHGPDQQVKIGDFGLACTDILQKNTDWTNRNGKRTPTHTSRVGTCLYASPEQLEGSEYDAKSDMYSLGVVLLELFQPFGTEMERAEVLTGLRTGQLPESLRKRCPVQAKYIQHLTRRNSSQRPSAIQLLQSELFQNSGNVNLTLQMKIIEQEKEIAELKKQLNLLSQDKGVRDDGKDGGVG
Dual specificity mitogen-activated protein kinase kinase 7 (Homo sapiens), sequence (O14733 whole entry): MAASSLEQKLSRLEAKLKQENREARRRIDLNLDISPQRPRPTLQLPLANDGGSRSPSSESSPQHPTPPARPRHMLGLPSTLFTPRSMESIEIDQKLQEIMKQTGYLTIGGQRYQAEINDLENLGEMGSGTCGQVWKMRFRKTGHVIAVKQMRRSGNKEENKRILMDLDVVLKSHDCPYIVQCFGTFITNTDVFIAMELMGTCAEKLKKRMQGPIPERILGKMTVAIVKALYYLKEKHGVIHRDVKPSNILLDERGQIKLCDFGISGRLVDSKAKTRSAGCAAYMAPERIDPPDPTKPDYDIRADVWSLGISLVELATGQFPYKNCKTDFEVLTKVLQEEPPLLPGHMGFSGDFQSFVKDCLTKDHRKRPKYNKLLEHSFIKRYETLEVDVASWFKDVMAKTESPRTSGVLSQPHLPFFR
Serine/threonine-protein kinase MRCK gamma (Homo sapiens), sequence (Q6DT37 whole entry): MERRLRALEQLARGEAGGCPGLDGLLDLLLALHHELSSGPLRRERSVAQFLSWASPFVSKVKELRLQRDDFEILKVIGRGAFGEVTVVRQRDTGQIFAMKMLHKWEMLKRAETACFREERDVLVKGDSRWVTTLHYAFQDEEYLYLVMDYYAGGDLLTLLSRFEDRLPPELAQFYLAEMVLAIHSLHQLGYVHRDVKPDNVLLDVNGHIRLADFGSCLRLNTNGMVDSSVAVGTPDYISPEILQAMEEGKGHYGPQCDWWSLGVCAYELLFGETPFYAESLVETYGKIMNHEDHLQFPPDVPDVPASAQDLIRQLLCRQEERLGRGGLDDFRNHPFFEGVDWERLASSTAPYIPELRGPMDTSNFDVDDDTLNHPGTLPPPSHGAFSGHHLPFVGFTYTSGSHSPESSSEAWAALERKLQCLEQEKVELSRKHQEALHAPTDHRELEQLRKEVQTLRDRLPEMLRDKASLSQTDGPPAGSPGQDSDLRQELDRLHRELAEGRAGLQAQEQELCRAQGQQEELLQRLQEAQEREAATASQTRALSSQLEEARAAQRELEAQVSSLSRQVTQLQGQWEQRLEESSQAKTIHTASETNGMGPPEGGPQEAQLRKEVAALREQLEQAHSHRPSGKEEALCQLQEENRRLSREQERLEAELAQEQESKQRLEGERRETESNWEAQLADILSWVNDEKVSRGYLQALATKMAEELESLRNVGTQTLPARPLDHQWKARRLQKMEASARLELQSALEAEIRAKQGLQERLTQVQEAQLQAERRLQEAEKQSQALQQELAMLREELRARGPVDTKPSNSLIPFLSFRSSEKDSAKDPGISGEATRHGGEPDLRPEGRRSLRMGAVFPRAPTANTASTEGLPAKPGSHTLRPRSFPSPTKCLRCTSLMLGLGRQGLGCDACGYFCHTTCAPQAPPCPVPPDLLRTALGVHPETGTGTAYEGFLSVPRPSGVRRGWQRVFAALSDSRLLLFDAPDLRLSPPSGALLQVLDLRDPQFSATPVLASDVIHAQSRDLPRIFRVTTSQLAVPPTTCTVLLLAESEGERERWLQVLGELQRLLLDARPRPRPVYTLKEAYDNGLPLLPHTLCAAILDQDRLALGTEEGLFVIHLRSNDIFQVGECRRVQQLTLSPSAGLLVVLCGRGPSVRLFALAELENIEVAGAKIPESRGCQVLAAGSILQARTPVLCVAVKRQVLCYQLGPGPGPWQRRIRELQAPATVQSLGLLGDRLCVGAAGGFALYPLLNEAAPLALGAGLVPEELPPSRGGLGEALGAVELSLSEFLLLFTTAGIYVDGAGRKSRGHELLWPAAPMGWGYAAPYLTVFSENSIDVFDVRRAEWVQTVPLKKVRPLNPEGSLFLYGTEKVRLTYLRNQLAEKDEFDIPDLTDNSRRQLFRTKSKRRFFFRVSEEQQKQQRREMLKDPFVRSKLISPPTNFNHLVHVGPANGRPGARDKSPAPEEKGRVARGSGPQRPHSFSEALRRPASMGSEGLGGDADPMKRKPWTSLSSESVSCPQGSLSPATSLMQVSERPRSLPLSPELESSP
Receptor-interacting serine/threonine-protein kinase 4 (Homo sapiens), sequence (P57078 whole entry): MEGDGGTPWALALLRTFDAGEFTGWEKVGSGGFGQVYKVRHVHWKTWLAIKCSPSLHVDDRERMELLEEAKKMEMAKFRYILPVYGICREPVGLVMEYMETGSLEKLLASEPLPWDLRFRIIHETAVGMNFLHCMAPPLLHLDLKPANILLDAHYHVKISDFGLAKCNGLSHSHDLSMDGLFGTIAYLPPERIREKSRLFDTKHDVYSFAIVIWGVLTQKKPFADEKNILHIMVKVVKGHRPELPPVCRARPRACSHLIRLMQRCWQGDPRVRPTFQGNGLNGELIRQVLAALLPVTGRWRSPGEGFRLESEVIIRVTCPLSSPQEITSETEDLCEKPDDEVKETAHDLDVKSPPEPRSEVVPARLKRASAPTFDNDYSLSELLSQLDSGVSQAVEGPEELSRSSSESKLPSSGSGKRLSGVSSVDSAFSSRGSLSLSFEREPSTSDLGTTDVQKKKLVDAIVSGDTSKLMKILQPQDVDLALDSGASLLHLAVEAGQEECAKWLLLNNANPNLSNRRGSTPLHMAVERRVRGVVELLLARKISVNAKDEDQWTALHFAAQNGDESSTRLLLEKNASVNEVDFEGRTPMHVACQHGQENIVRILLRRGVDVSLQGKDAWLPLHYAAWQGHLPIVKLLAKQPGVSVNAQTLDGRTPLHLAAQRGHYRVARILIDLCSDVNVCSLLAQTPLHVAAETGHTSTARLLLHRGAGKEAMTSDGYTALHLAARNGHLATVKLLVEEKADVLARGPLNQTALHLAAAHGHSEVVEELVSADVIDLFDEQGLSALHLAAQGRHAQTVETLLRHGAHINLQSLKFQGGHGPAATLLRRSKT

CN1C(=O)c2sccc2N(C)c2nc(Nc3ccc(S(N)(=O)=O)cc3)ncc21
Activity [1]: 93% | Activity [2]: 95% | Activity [3]: 100% | Activity [4]: 57% | Activity [5]: 12% | Activity [6]: 85% | Activity (Mus musculus): Active | Kd [7]: 0.042 µM | Activity [8]: 100% | Activity [9]: 86% | Activity [10]: 100% | Activity [11]: 0.9% | inhibition (Primary hepatocyte): Active | Activity [12]: 100% | Activity [13]: 100% | IC50 [14]: 0.0019 µM | Activity [15]: 9.5% | Activity [16]: 8.3% | Activity [17]: 42% | Activity [18]: 67% | Activity [19]: 94% | Activity [20]: 92% | Activity [21]: 100% | IC50 [22]: 0.0415 µM | Activity [23]: 96% | Activity [24]: 90% | Activity [25]: 21%
